In assay [1] the test system is PANC-1. Nature of the assay: Cytotoxicity against human PANC1 cells in nutrient-deprived condition assessed as 100% cell death after 24 hrs by WST8 assay. The class given is functional. Summed up: (§1)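 PANC-1 cells, 2 × 10⁴ per well, grown 24 h in DMEM at 37 °C under 5% CO2, PBS-washed, then switched to DMEM or nutrient-deprived medium (glucose-, amino acid- and serum-free salts, vitamins, 25 mM HEPES, pH 7.4) holding serial dilutions for 24 h. Viability by WST-8 (10% in DMEM, 3 h, A450), blank-corrected against untreated control, mean of three wells. PC100/PC50 = concentration killing 100%/50% of cells preferentially in NDM.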
On the technique in general: Tetrazolium dyes change colour on reduction, which living cells bring about.

For assay [2], the system named is PANC-1. Nature of the assay: Cytotoxicity against human PANC1 cells in nutrient-deprived condition assessed as 50% cell death after 24 hrs by WST8 assay. The class given is functional. The procedure, abridged: as §1
For assay [3], the system named is PANC-1. Nature of the assay: Cytotoxicity against human PANC1 cells in nutrient-deprived condition assessed as complete preferential cell death at 6.25 uM within 24 hrs of starvation by WST8 assay. The class given is functional.
The test system of assay [4] is PANC-1. As to the kind of experiment: Cytotoxicity against human PANC1 cells in nutrient-deprived condition assessed as complete preferential cell death at 50 uM within 6 hrs of treatment by WST8 assay. The format is functional.
The test system of assay [5] is PANC-1. Nature of the assay: Induction of apoptosis in human PANC1 cells in nutrient deprived condition assessed as morphological changes at 6.25 uM within 24 hrs of treatment using phase contrast microscopy by WST8 assay. The class given is functional, cell-based.

SMILES strings stand for the structures. Calls of active or inactive are those of the source. The rule behind the calls is not given here.

In the case of `COc1cc(C[C@H]2C(=O)OC[C@@H]2Cc2ccc(OC)c(OC)c2)ccc1O` [ARCTIGENIN], the CD100 in the assay with PANC-1 [1] was 1 µM. Moreover, the PC50 with PANC-1 [2] turned out to be 0.4 µM.

Regarding `C/C(=C\CC(O)[C@@H](C)[C@H]1CC[C@@]2(C)[C@@H]3CC[C@H]4C(C)(C)[C@H](O)CC[C@@]45C[C@@]35CC[C@]12C)C(=O)O` (stereo partly specified), the CD100 in the assay on PANC-1 [1] was 25 µM. Further, in the assay on PANC-1 [2], the PC50 worked out at 13.4 µM.

With `CC(C)=CCc1c(O)cc(O)c2c1O[C@H](c1ccc(O)cc1)CC2=O` [SOPHORAFLAVANONE B], the CD100 in the assay on PANC-1 [1] was found to be 50 µM. The PC50 with PANC-1 [2] came to 39.4 µM.

`O=c1[nH]cc(F)c(=O)[nH]1` [FLUOROURACIL]: the CD100 in the assay on PANC-1 [1] was more than 100 µM. For the same compound, in the assay on PANC-1 [2], the PC50 was more than 100 µM.

For the compound `C/C(=C\CC[C@@H](C)[C@H]1CC[C@@]2(C)[C@@H]3CC[C@H]4C(C)(C)[C@H](O)CC[C@@]45C[C@@]35CC[C@]12C)C(=O)O` [ISOMANGIFEROLIC ACID], the CD100 in the assay on PANC-1 [1] was determined as 25 µM. The PC50 in the assay on PANC-1 [2] was 13.7 µM.

As for `C[C@H](CC/C=C(\CO)C(=O)O)[C@H]1CC[C@@]2(C)[C@@H]3CC[C@H]4C(C)(C)[C@H](O)CC[C@@]45C[C@@]35CC[C@]12C`, the CD100 in the assay with PANC-1 [1] worked out at 25 µM. In the assay with PANC-1 [2], the PC50 worked out at 15.5 µM.

Regarding `CC(C)=CCc1cc([C@@H]2CC(=O)c3c(O)cc(O)c(CC=C(C)C)c3O2)ccc1O` [LESPEDEZAFLAVANONE B], the CD100 in the assay on PANC-1 [1] was 25 µM. Besides, the PC50 in the assay with PANC-1 [2] amounted to 19.8 µM.

For the compound `CC(=O)O[C@H]1C(=O)[C@@]2(C)[C@H]([C@H](OC(=O)c3ccccc3)[C@]3(O)C[C@H](OC(=O)[C@H](O)[C@@H](NC(=O)c4ccccc4)c4ccccc4)C(C)=C1C3(C)C)[C@]1(OC(C)=O)CO[C@@H]1C[C@@H]2O` [PACLITAXEL], the CD100 in the assay with PANC-1 [1] was more than 100 µM. For the same compound, the PC50 with PANC-1 [2] is more than 100 µM.

Turning to `C/C(=C/C=C/[C@@H](C)[C@H]1CC[C@@]2(C)[C@@H]3CC[C@H]4C(C)(C)C(=O)CC[C@@]45C[C@@]35CC[C@]12C)C(=O)O`, the CD100 in the assay on PANC-1 [1] stood at 6.3 µM. Further, the Activity in the assay on PANC-1 [3] and in the assay on PANC-1 [4] was 100% in each case. In the assay on PANC-1 [5], the result was Active. Further, in the assay on PANC-1 [2], the PC50 worked out at 4.3 µM.

For `C/C(C=O)=C\CC[C@@H](C)[C@H]1CC[C@@]2(C)[C@@H]3CC[C@H]4C(C)(C)[C@@H](O)CC[C@@]45C[C@@]35CC[C@]12C`, the CD100 in the assay on PANC-1 [1] was more than 100 µM. The PC50 in the assay on PANC-1 [2] is more than 100 µM.

Regarding `C/C(=C\CC[C@@H](C)[C@H]1CC[C@@]2(C)[C@@H]3CC[C@@H]4[C@@]5(CCC(=O)[C@@]4(C)CO)C[C@@]35CC[C@]12C)C(=O)O`, the CD100 with PANC-1 [1] was more than 100 µM. For the same compound, the PC50 in the assay with PANC-1 [2] is more than 100 µM.

Turning to `C/C(=C\C(O)C[C@@H](C)[C@H]1CC[C@@]2(C)[C@@H]3CC[C@H]4C(C)(C)C(=O)CC[C@@]45C[C@@]35CC[C@]12C)C(=O)O` (stereo partly specified), in the assay with PANC-1 [1], the CD100 stood at 50 µM. Further, the PC50 in the assay on PANC-1 [2] came to 28 µM.

Regarding `C/C(=C\CC[C@@H](C)[C@H]1CC[C@@]2(C)[C@@H]3CC[C@H]4C(C)(C)C(=O)CC[C@@]45C[C@@]35CC[C@]12C)C(=O)O` [MANGIFERONIC ACID], the CD100 in the assay with PANC-1 [1] is more than 100 µM. Moreover, in the assay on PANC-1 [2], the PC50 was more than 100 µM.

On to `COc1ccc([C@@H]2CC(=O)c3c(O)cc(O)c(CC=C(C)C)c3O2)cc1CC=C(C)C`, for which, in the assay with PANC-1 [1], the CD100 worked out at 12.5 µM. In addition, the PC50 in the assay on PANC-1 [2] was found to be 7.9 µM.

In the case of `C[C@H](CC/C=C(\CO)C(=O)O)[C@H]1CC[C@@]2(C)[C@@H]3CC[C@@H]4[C@@]5(CCC(=O)[C@@]4(C)CO)C[C@@]35CC[C@]12C`, the CD100 with PANC-1 [1] is more than 100 µM. Also, the PC50 in the assay on PANC-1 [2] is more than 100 µM.

Regarding `C[C@H](CC/C=C(\CO)C(=O)O)[C@H]1CC[C@@]2(C)[C@@H]3CC[C@H]4C(C)(C)C(=O)CC[C@@]45C[C@@]35CC[C@]12C`, the CD100 with PANC-1 [1] stood at 50 µM. The PC50 in the assay on PANC-1 [2] amounted to 38.5 µM.

For `C/C(=C\C(O)C[C@@H](C)[C@H]1CC[C@@]2(C)[C@@H]3CC[C@H]4C(C)(C)[C@@H](O)CC[C@@]45C[C@@]35CC[C@]12C)C(=O)O` (stereo partly specified), the CD100 with PANC-1 [1] was more than 100 µM. For the same compound, in the assay with PANC-1 [2], the PC50 is more than 100 µM.

As for `C[C@H](CC/C=C(\CO)C(=O)O)[C@H]1CC[C@@]2(C)[C@@H]3CC[C@H]4C(C)(C)[C@@H](O)CC[C@@]45C[C@@]35CC[C@]12C`, the CD100 in the assay with PANC-1 [1] was more than 100 µM. Also, the PC50 with PANC-1 [2] was more than 100 µM.

Take `C/C(=C\CC[C@@H](C)[C@H]1CC[C@@]2(C)[C@@H]3CC[C@H]4C(C)(C)[C@@H](O)CC[C@@]45C[C@@]35CC[C@]12C)C(=O)O` [MANGIFEROLIC ACID]: the CD100 in the assay with PANC-1 [1] was more than 100 µM. Further, in the assay with PANC-1 [2], the PC50 was more than 100 µM.

(Values after ChEMBL document CHEMBL1153057, “Chemical constituents of propolis from Myanmar and their preferential cytotoxicity against a human pancreatic cancer cell line” (2009).)
